{"source": "ChEMBL document CHEMBL1255317", "about": "“Attenuated vancomycin bactericidal activity against Staphylococcus aureus hemB mutants expressing the small-colony-variant phenotype” (2008)", "key": {"Staphylococcus aureus [1]": {"system": "Staphylococcus aureus", "test": "Antimicrobial activity against methicillin resistant Staphylococcus aureus COL assessed as bacterial killing by time kill study", "format": "functional, organism-based"}, "Staphylococcus aureus [2]": {"system": "Staphylococcus aureus", "test": "Antimicrobial activity against methicillin resistant Staphylococcus aureus Newman assessed as bacterial killing by time kill study", "format": "functional, organism-based"}, "Staphylococcus aureus [3]": {"system": "Staphylococcus aureus", "test": "Antimicrobial activity against methicillin resistant Staphylococcus aureus isolate A20780 I isolated from persistent bacterial infection patient assessed as bacterial killing by time kill study", "format": "functional, organism-based"}, "Staphylococcus aureus [4]": {"system": "Staphylococcus aureus", "test": "Antimicrobial activity against methicillin resistant Staphylococcus aureus COL assessed as bacterial killing at 64 times MIC after 24 hrs by time kill study relative to baseline", "format": "functional", "outline": "(§1)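 Time-kill in Ca/Mg-supplemented BHI. A 0.5 McFarland saline suspension was diluted to about 10^7 CFU/ml with vancomycin in 10-ml cultures, shaken at 35°C. Counts at 0, 1, 2, 4, 6 and 24 h by spiral plating on BHI agar, incubated 24 h at 35°C (48 h for Ia48 and III33). Drug-free growth controls were run. Value is the 24-h log10 CFU/ml change from baseline; runs were duplicate to quadruplicate.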"}, "Staphylococcus aureus [5]": {"system": "Staphylococcus aureus", "test": "Antimicrobial activity against methicillin resistant Staphylococcus aureus Newman assessed as bacterial killing at 64 times MIC after 24 hrs by time kill study relative to baseline", "format": "functional", "outline": "as §1"}, "Staphylococcus aureus [6]": {"system": "Staphylococcus aureus", "test": "Antimicrobial activity against methicillin resistant Staphylococcus aureus isolate A20780 I isolated from persistent bacterial infection patient assessed as bacterial killing at 64 times MIC after 24 hrs by time kill study", "format": "functional", "outline": "as §1"}, "Staphylococcus aureus [7]": {"system": "Staphylococcus aureus", "test": "Antimicrobial activity against methicillin resistant Staphylococcus aureus isolate A20780 II with hemin auxotrophism and expressing small-colony-variant phenotype isolated from persistent bacterial infection patient assessed as bacterial killing at 64 times MIC after 24 hrs by time kill study", "format": "functional", "outline": "as §1"}, "Staphylococcus aureus [8]": {"system": "Staphylococcus aureus", "test": "Antimicrobial activity against methicillin resistant Staphylococcus aureus Ia48 containing hemB mutation (hemB::ermB) expressing small-colony-variant phenotype assessed as bacterial killing at 64 times MIC after 24 hrs by time kill study", "format": "functional", "outline": "as §1"}, "Staphylococcus aureus [9]": {"system": "Staphylococcus aureus", "test": "Antimicrobial activity against methicillin resistant Staphylococcus aureus III33 containing hemB mutation (hemB::ermB) expressing small-colony-variant phenotype assessed as bacterial killing at 64 times MIC after 24 hrs by time kill study", "format": "functional", "outline": "as §1"}}}
{"smiles": "CN[C@H](CC(C)C)C(=O)N[C@H]1C(=O)N[C@@H](CC(N)=O)C(=O)N[C@H]2C(=O)N[C@H]3C(=O)N[C@H](C(=O)N[C@H](C(=O)O)c4cc(O)cc(O)c4-c4cc3ccc4O)[C@H](O)c3ccc(c(Cl)c3)Oc3cc2cc(c3O[C@@H]2O[C@H](CO)[C@@H](O)[C@H](O)[C@H]2O[C@H]2C[C@](C)(N)[C@H](O)[C@H](C)O2)Oc2ccc(cc2Cl)[C@H]1O", "note": "[VANCOMYCIN]", "values": [{"measurement": "Activity", "setting": "Staphylococcus aureus [1]", "value": "Dose-dependent effect"}, {"measurement": "Activity", "setting": "Staphylococcus aureus [2]", "value": "Dose-dependent effect"}, {"measurement": "Activity", "setting": "Staphylococcus aureus [3]", "value": "Dose-dependent effect"}, {"measurement": "log10CFU/ml", "setting": "Staphylococcus aureus [4]", "value": 3.99}, {"measurement": "log10CFU/ml", "setting": "Staphylococcus aureus [5]", "value": 4.81}, {"measurement": "log10CFU/ml", "setting": "Staphylococcus aureus [6]", "value": 2.39}, {"measurement": "log10CFU/ml", "setting": "Staphylococcus aureus [7]", "value": 1.78}, {"measurement": "log10CFU/ml", "setting": "Staphylococcus aureus [8]", "value": 1.4}, {"measurement": "log10CFU/ml", "setting": "Staphylococcus aureus [9]", "value": 1.88}]}
